{"source": "paper PMC9075125", "about": "(RSC Advances, 2019)", "assay_in_all_cases": "Cell proliferation assay", "type_in_all_cases": "cell-based", "key": {"[1]": {"test_system": "human colon cancer cell line HT-29", "conditions": "HT-29, 48 h, read-out: IC50, antiproliferation, Human colon cancer (HT-29)", "procedure,_shortened": "(§1)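 Log-phase adherent cells were seeded at 5 × 10^4 cells per mL and allowed 24 h before test compound was added at a range of concentrations for 48 h. MTT (5 mg mL−1 stock) was added for a further 4 h. Medium was removed, formazan dissolved in DMSO, and the plate read on a microplate reader. IC50 was calculated from dose–response curves of three independent assays.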"}, "[2]": {"test_system": "human breast cancer cell line MCF-7", "conditions": "MCF7, 48 h, read-out: IC50, antiproliferation, Human breast cancer (MCF-7)", "procedure,_shortened": "as §1"}, "[3]": {"test_system": "non-small cell lung cancer cell line NCI-H460", "conditions": "Homo sapiens, NCI-H460, 48 h, read-out: IC50, antiproliferation, Non-small cell lung cancer (H460)", "procedure,_shortened": "as §1"}}}
{"smiles": "CC[C@@]1(O)C(=O)OCc2c1cc1n(c2=O)Cc2cc3ccccc3nc2-1", "note": "[CPT, camptothecin]", "values": [{"measurement": "IC50", "setting": "[1]", "result": "40 ± 20", "unit": "nM"}, {"measurement": "IC50", "setting": "[2]", "result": "370 ± 50", "unit": "nM"}, {"measurement": "IC50", "setting": "[3]", "result": "40 ± 2", "unit": "nM"}]}
